Source: ChEMBL document CHEMBL1147796, “New potent P-glycoprotein inhibitors carrying a polycyclic scaffold” (J Med Chem, 2006)

Experiments:
[1] = target: T1, ATP-dependent translocase ABCB1 (Homo sapiens, UniProt P08183); assay: Antiproliferative activity against human MDR1 transfected mouse L5178Y cell line; format: functional, cell-based; conditions: read-out: ID50 (the source's name) (converted)
[2] = target: T1, ATP-dependent translocase ABCB1; assay: Reversal of multi-drug resistance in L5178Y cells transfected with human MDR1 as relative fluorescent rhodamine123 activity at 1 ug/mL; format: cell-based
Outline: (§1)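 L5178Y mouse T-cell lymphoma subline carrying the human MDR1 gene, with the parental drug-sensitive line also listed. A larger number of cells was exposed to compound for 30 min. Rhodamine 123 accumulation was read by fluorescence, and P-gp-mediated efflux reversal was expressed as a fluorescence activity ratio.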

[3] = target: T1, ATP-dependent translocase ABCB1; assay: Reversal of multi-drug resistance in L5178Y cells transfected with human MDR1 as relative fluorescent rhodamine123 activity at 0.1 ug/mL; format: cell-based; outline: as §1

T1 sequence (P08183 whole entry): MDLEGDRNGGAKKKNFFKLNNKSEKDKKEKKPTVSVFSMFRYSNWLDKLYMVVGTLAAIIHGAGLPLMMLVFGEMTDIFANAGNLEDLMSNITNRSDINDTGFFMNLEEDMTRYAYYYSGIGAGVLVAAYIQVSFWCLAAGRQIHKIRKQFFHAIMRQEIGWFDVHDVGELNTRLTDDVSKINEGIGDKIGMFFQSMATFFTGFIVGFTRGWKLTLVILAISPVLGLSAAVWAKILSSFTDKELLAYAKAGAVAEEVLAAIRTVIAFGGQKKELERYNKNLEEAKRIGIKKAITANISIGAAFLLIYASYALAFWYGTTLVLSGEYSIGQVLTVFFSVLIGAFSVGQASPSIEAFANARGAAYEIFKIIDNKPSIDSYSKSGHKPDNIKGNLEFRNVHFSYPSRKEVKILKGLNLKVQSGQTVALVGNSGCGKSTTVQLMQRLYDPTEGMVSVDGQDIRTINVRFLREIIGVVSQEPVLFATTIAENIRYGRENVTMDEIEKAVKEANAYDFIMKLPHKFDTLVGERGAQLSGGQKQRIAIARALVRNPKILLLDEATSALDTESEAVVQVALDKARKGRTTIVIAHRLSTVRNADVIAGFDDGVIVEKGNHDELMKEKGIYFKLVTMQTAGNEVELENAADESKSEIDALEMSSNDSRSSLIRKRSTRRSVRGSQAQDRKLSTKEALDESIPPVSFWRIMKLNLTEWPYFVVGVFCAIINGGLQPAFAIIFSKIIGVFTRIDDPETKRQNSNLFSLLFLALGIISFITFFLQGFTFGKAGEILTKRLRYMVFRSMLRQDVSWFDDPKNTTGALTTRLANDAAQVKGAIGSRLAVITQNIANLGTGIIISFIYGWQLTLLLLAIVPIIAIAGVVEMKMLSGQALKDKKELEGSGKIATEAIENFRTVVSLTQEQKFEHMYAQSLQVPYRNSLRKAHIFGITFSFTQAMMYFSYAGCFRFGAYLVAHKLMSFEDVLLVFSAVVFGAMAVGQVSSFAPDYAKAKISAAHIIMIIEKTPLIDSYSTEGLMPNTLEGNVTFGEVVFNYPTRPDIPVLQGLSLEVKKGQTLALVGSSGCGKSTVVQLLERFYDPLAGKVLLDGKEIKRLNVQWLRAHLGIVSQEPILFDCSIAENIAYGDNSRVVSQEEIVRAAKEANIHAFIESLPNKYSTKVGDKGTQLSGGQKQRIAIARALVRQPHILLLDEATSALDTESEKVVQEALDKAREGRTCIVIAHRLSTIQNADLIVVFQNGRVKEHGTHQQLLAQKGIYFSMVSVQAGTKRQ

Row | GI50 [1] [µM] | Ratio [2] | Ratio [3] | SMILES
1 | 4.23 | 47.85 | 2.76 | COc1ccc(CCN(C)CCN2C(=O)C3C4c5ccccc5C(c5ccccc54)C3C2=O)cc1OC (centres undefined)
2 | 5.72 | 28.62 | 7.91 | COc1ccc(CCN(C)CCCN2C(=O)C3C4c5ccccc5C(c5ccccc54)C3C2=O)cc1OC (centres undefined)
3 | 2.55 | 89.35 | 2.65 | COc1ccc(CCN(C)CC#CCN2C(=O)C3C4c5ccccc5C(c5ccccc54)C3C2=O)cc1OC (centres undefined)
